# Results published in ChEMBL document CHEMBL1126782, “Synthesis and pharmacological evaluation of 1-phenyl-3-amino-1,2,3,4-tetrahydronaphthalenes as ligands for a novel receptor with sigma-like neuromodulatory activity” (J Med Chem, 1993).
# What was measured:
# [1] = target: Tyrosine 3-monooxygenase (Rattus norvegicus) (UniProt P04177); assay: Tyrosine hydroxylase activity at 0.1 uM in rat striatal minces; format: functional
# [2] = target: T1, D(2) dopamine receptor (Rattus norvegicus, UniProt P61169); assay: Binding affinity against dopamine receptor D2 from rat striatal homogenates using [3H]YM-09151-2
# T1 sequence (P61169 whole entry): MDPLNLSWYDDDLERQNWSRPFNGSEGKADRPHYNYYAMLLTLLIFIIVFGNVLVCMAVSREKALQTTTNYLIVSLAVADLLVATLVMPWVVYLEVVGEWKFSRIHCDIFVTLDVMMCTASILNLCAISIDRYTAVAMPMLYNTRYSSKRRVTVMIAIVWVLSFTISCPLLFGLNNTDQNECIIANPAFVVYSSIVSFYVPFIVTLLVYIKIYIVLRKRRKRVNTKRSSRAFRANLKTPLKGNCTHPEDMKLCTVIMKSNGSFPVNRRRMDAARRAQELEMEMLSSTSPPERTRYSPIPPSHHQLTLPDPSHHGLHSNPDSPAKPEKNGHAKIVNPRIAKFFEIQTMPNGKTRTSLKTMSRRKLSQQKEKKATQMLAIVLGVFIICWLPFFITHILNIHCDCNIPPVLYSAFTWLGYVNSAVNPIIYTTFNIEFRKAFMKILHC
# In short: (§1)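 Competition binding with rat striatal homogenates in Tris-HCl, pH 7.4, containing 150 mM NaCl at 30 °C. […] Nonspecific binding was defined by (+)-butaclamol. Six or more concentrations bracketing the IC50 were run in duplicate, with three replications. IC50 values came from curve fitting.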
# [3] = target: T2, D(1A) dopamine receptor (Rattus norvegicus, UniProt P18901); assay: Binding affinity against dopamine receptor D1 from rat striatal homogenates, using [3H]SCH-23390 as radioligand.
# T2 sequence (P18901 whole entry): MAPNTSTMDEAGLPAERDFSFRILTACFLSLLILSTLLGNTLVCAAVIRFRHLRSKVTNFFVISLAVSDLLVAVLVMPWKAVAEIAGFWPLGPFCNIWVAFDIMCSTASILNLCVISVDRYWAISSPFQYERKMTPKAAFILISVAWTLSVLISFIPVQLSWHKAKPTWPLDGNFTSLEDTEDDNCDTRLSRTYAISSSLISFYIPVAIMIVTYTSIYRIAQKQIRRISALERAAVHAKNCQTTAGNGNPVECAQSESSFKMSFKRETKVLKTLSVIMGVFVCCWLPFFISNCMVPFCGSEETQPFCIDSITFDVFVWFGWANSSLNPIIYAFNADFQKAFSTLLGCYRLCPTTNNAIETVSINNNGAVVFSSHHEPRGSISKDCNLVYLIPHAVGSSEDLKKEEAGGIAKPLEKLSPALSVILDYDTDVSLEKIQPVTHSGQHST
# In short: (§2)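 Competition binding with rat striatal homogenates in Tris-HCl, pH 7.4, with 150 mM NaCl at 30 °C. […] Nonspecific binding was defined by 0.3 μM cis-(Z)-flupenthixol. Six or more concentrations bracketing the IC50 were run in duplicate, with three replications. IC50 values came from curve fitting.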
# [4] = target: Tyrosine 3-monooxygenase (Rattus norvegicus) (UniProt P04177); assay: Tyrosine hydroxylase activity at 0.1 uM in rat striatal minces; effect blocked by BMY-14802; format: functional
# [5] = target: T2, D(1A) dopamine receptor; assay: Binding affinity against dopamine receptor D1 from rat striatal homogenates, using [3H]SCH-23,390 as radioligand; in short: as §2
# [6] = target: T1, D(2) dopamine receptor; assay: Binding affinity against dopamine receptor D2 from rat striatal homogenates, using [3H]YM-09151-2 as radioligand; in short: as §1
# [7] = target: Tyrosine 3-monooxygenase (Rattus norvegicus) (UniProt P04177); assay: Tyrosine hydroxylase activity at 0.1 uM in rat striatal minces; effect not blocked by BMY-14802; format: functional
# [8] = target: Tyrosine 3-monooxygenase (Rattus norvegicus) (UniProt P04177); assay: Tyrosine hydroxylase activity at 0.1 uM in rat striatal minces; effect not blocked bt BMY-14802; format: functional
# Tyrosine 3-monooxygenase (Rattus norvegicus), sequence (P04177 whole entry): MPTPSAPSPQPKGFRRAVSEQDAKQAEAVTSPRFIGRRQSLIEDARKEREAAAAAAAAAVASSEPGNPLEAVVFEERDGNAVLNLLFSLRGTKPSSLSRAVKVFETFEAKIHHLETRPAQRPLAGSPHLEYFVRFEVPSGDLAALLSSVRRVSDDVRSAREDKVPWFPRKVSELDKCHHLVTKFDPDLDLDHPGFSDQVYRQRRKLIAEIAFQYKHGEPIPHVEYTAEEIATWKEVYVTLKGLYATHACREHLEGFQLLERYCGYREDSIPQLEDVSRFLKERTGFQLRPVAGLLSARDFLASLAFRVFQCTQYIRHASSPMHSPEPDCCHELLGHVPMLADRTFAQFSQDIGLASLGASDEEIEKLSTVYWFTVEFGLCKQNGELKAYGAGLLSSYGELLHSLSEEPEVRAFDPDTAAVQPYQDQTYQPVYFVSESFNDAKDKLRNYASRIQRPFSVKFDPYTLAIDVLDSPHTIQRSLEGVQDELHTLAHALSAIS
Compound,Control [1],IC50 [2],IC50 [3],other results
C=CCN(CC=C)C1Cc2ccccc2C(c2ccccc2)C1 (configuration not stated),104%,4 µM,10 µM,–
CN(C)C1Cc2ccccc2C(c2ccccc2)C1 (configuration not stated),101%,–,–,–
CN(C)[C@H]1CCc2ccccc2[C@H]1c1ccccc1,111%,–,–,–
NC1Cc2cc(O)c(O)cc2C(c2ccccc2)C1 (cis isomer) [listing 2 of 2 here],95%,–,–,–
NC1Cc2cc(O)c(O)cc2C(c2ccccc2)C1 (trans isomer) [listing 1 of 2 here],–,> 30 µM,> 30 µM,–
CN(C)C1Cc2cc(O)c(O)cc2C(c2ccccc2)C1 (trans isomer) [listing 1 of 2 here],–,> 5 µM,> 10 µM,–
NC1Cc2ccccc2C(c2ccccc2)C1 (trans isomer),86%,> 10 µM,> 10 µM,–
CNC1Cc2cc(Cl)c(O)cc2C(c2ccccc2)C1 (trans isomer),99%,–,–,IC50 [6]: 10 µM; IC50 [5]: 0.849 µM
CCN(CC)C1Cc2ccccc2C(c2ccccc2)C1 (trans isomer),95%,–,–,–
CN(C)C1Cc2cc(O)c(O)cc2C(c2ccccc2)C1 (trans isomer) [listing 2 of 2 here],–,–,–,Control [7]: 75%
NC1Cc2cc(O)c(O)cc2C(c2ccccc2)C1 (trans isomer) [listing 2 of 2 here],–,–,–,Control [8]: 71%

# Continued, in another order:
Control [1],IC50 [2],IC50 [3],Compound,other results
–,4.13 µM,–,CN(C)[C@H]1Cc2cc(Cl)c(O)cc2[C@H](c2ccccc2)C1,Control [4]: 128%; IC50 [5]: 1.89 µM
72%,–,–,C=CCN(C)C1Cc2ccccc2C(c2ccccc2)C1 (configuration not stated),–
–,> 10 µM,> 30 µM,NC1Cc2cc(O)c(O)cc2C(c2ccccc2)C1 (cis isomer) [listing 1 of 2 here],–
–,> 5 µM,> 1 µM,CN(C)C1Cc2cc(O)c(O)cc2C(c2ccccc2)C1 (cis isomer) [listing 1 of 2 here],–
94%,–,–,CN(C)C1Cc2cc(Cl)c(O)cc2C(c2ccccc2)C1 (cis isomer),–
100%,–,–,CN(C)C1Cc2cc(O)c(O)cc2C(c2ccccc2)C1 (cis isomer) [listing 2 of 2 here],–
102%,6 µM,10 µM,C=CCNC1Cc2ccccc2C(c2ccccc2)C1 (trans isomer),–
